Experimental data: ChEMBL document CHEMBL2163315, “Synthesis and SAR of geminal substitutions at the C5' carbosugar position of pyrimidine-derived HCV inhibitors” (Bioorg Med Chem Lett, 2012)

Columns and labels:
[1] = AUC (0 to 6 hrs) in rat at 10 mg/kg, po; assay type: ADME, organism-based; parameters: time < 6 hr, dose 10 mg/kg, route oral; settings: plasma
Method in brief: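 Single oral dose of 10 mpk given to rats, as HCl salt. Plasma exposure expressed as AUC over 0–6 h.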

Hepatitis C virus = assay: Antiviral activity against Hepatitis C virus genotype 1b Con1 infected in human hepatoma cells assessed as inhibition of viral RNA replication by subgenomic replicon assay; assay type: functional, organism-based, Hepacivirus hominis; settings: genotype 1b Con 1
Method in brief: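 Subgenomic 1b-Con1 replicon cells seeded at 5000 cells/well one day before dosing. Compound in DMSO added as 10 serial twofold dilutions in triplicate (final 0.5% DMSO, 10% FBS). Cells harvested three days post dosing. Replicon RNA quantified by real-time RT-PCR (Taqman), normalised to GAPDH RNA as endogenous control. EC50 calculated from the dose-response.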

[2] = Cytotoxicity against human hepatoma cells assessed as effect on cellular GAPDH RNA level; assay type: cell-based
[3] = Cytotoxicity against human hepatoma cells after 3 days by MTS assay; assay type: cell-based
Method in brief: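 Replicon cells treated the same way as in the replicon activity assay (DMSO vehicle, 10% FBS, 3 days). Viability read three days post dosing by MTS (CellTiter 96 Aqueous One). CC50 is the concentration giving 50% inhibition relative to vehicle-treated cells.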

[4] = AUC (0 to 24 hrs) in rat at 10 mg/kg, po; assay type: ADME, organism-based; parameters: time < 24 hr, dose 10 mg/kg, route oral; settings: plasma
Method in brief: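 Oral dosing to rats at 10 mpk. Plasma exposure monitored over 0–24 h.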

[5] = Drug uptake in rat liver at 10 mg/kg, po after 6 hrs; assay type: ADME, organism-based; parameters: dose 10 mg/kg, route oral; settings: read-out: Drug uptake
Method in brief: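 Rats dosed orally at 10 mpk. Compound concentration in liver measured at 6 h.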

[6] = Oral bioavailability in cynomolgus monkey at 3 mg/kg; assay type: ADME, organism-based, Macaca fascicularis; settings: in vivo
[7] = AUC (0 to 24 hrs) in cynomolgus monkey at 3 mg/kg, po; assay type: ADME, organism-based, Macaca fascicularis; parameters: time < 24 hr, dose 3 mg/kg, route oral; settings: plasma
Method in brief: (§1)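 Oral dosing at 3 mpk to dog and monkey. Plasma exposure monitored over 0–24 h.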

[8] = Oral bioavailability in rat at 10 mg/kg; assay type: ADME, organism-based; settings: in vivo
[9] = AUC (0 to 24 hrs) in dog at 3 mg/kg, po; assay type: ADME, organism-based, Canis lupus familiaris; parameters: time < 24 hr, dose 3 mg/kg, route oral; settings: plasma; method in brief: as §1
[10] = Cytotoxicity against human hepatoma cells assessed as inhibition of [methyl-14C]thymidine incorporation in DNA after 3 days by scintillation proximity assay; assay type: cell-based; settings: for CC50 at 72 h: human hepatoma cells
Method in brief: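 Replicon cells seeded in scintillating microplates one day before treatment. Various inhibitor concentrations added in triplicate together with [methyl-14C]-thymidine (final 0.5 µCi/mL media) and incubated three days. Incorporated label read by scintillation proximity counting. DNA CC50 is the concentration giving 50% inhibition of thymidine incorporation relative to vehicle-treated cells.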

[11] = Oral bioavailability in dog at 3 mg/kg; assay type: ADME, organism-based, Canis lupus familiaris; settings: in vivo

Row | SMILES | AUC(0-t) at 6 h [1] | EC50 (Hepatitis C virus) | CC50 [2] | CC50 at 72 h [3] | AUC(0-t) at 24 h [4] | concentration at 6 h [5] | bioavailability [6] | AUC(0-t) at 24 h [7] | bioavailability [8] | AUC(0-t) at 24 h [9] | CC50 at 72 h [10] | bioavailability [11] | CC25 ([10]; 72 h)
1 | Cc1nc(NCC2CC2)nc(N[C@@H]2C[C@H](C(C)(C)O)[C@@H](O)[C@H]2O)c1-c1nc2cnccc2s1.Cl | 8.5 µM·h | 20 nM | > 12 µM | > 12 µM | – | – | – | – | – | – | – | – | –
2 | Cc1nc(NCC2CC2)nc(N[C@@H]2C[C@H](C(C)(C)O)[C@@H](O)[C@H]2O)c1-c1nc2c(C)nccc2s1 | – | 20 nM | > 25 µM | > 25 µM | 10 µM·h | 9500 ng/g | 6% | 0.3 µM·h | 39% | 4.9 µM·h | 25 µM | 66% | –
3 | Cc1nc(NCC2CC2)nc(N[C@@H]2C[C@H](C3(O)CC3)[C@@H](O)[C@H]2O)c1-c1nc2c(C)nccc2s1 | 1.6 µM·h | 4 nM | > 25 µM | > 25 µM | – | – | – | – | – | – | – | – | –
4 | Cc1nc(NCC2CCCCO2)nc(N[C@@H]2C[C@H](C(C)(C)O)[C@@H](O)[C@H]2O)c1-c1nc2c(C)nccc2s1 (stereo partly drawn) | 9.9 µM·h | 4 nM | > 25 µM | > 25 µM | – | 1800 ng/g | – | – | – | – | – | – | 3 µM
5 | Cc1nc(NCCN2CCOCC2)nc(N[C@@H]2C[C@H](C(C)(C)O)[C@@H](O)[C@H]2O)c1-c1nc2c(C)nccc2s1 | 0.2 µM·h | 20 nM | > 25 µM | > 25 µM | – | – | – | – | – | – | – | – | –
6 | COCCNc1nc(C)c(-c2nc3c(C)nccc3s2)c(N[C@@H]2C[C@H](C(C)(C)O)[C@@H](O)[C@H]2O)n1 | – | 20 nM | > 25 µM | > 25 µM | 16 µM·h | 1900 ng/g | 46% | 3.7 µM·h | 49% | 0.9 µM·h | 7 µM | 18% | –
7 | COCCNc1nc(C)c(-c2nc3c(C)nccc3s2)c(N[C@@H]2C[C@H](C3(O)CC3)[C@@H](O)[C@H]2O)n1 | 3.9 µM·h | 7 nM | > 25 µM | 13 µM | – | – | – | – | – | – | – | – | –
8 | Cc1nc(N(C)CC2CC2)nc(N[C@@H]2C[C@H](C(C)(C)O)[C@@H](O)[C@H]2O)c1-c1nc2c(C)nccc2s1 | – | 90 nM | > 25 µM | 23 µM | – | – | – | – | – | – | – | – | –
9 | Cc1nc(NCCN(C)C)nc(N[C@@H]2C[C@H](C(C)(C)O)[C@@H](O)[C@H]2O)c1-c1nc2c(C)nccc2s1 | – | 130 nM | 7 µM | 12 µM | – | – | – | – | – | – | – | – | –
10 | CSCCNc1nc(C)c(-c2nc3c(C)nccc3s2)c(N[C@@H]2C[C@H](C(C)(C)O)[C@@H](O)[C@H]2O)n1 | 1.6 µM·h | 8 nM | > 25 µM | > 25 µM | – | – | – | – | – | – | – | – | –
11 | CCC(O)(CC)[C@H]1C[C@@H](Nc2nc(NCCOC)nc(C)c2-c2nc3c(C)nccc3s2)[C@H](O)[C@@H]1O | 1.4 µM·h | 10 nM | > 25 µM | > 25 µM | – | – | – | – | – | – | – | – | –
12 | Cc1nc(N[C@H](C)C2CC2)nc(N[C@@H]2C[C@H](C(C)(C)O)[C@@H](O)[C@H]2O)c1-c1nc2cnccc2s1 | 11 µM·h | 30 nM | > 25 µM | 25 µM | – | – | – | – | – | – | – | – | –
13 | Cc1nc(NCC(F)(F)F)nc(N[C@@H]2C[C@H](C(C)(C)O)[C@@H](O)[C@H]2O)c1-c1nc2c(C)nccc2s1 | 1.8 µM·h | 10 nM | 20 µM | > 12 µM | – | – | – | – | – | – | – | – | –
14 | COCC1(CNc2nc(C)c(-c3nc4c(C)nccc4s3)c(N[C@@H]3C[C@H](C(C)(C)O)[C@@H](O)[C@H]3O)n2)CC1 | 0.7 µM·h | 20 nM | > 25 µM | > 25 µM | – | – | – | – | – | – | – | – | –
15 | Cc1nc(NCC2CC2)nc(N[C@@H]2C[C@H](CO)[C@@H](O)[C@H]2O)c1-c1nc2cnccc2s1 | – | – | 3 µM | – | – | – | – | – | – | – | – | – | –
16 | Cc1nc(N[C@H](C)c2ccc(OC(F)(F)F)cc2)nc(N[C@@H]2C[C@H](C(C)(C)O)[C@@H](O)[C@H]2O)c1-c1nc2c(C)nccc2s1 | 1.2 µM·h | 180 nM | > 25 µM | > 25 µM | – | – | – | – | – | – | – | – | –
17 | Cc1nc(NCC2CC2)nc(N[C@@H]2C[C@H]([C@H](C)O)[C@@H](O)[C@H]2O)c1-c1nc2cnccc2s1.Cl | 1.3 µM·h | 20 nM | 18 µM | 13 µM | – | – | – | – | – | – | – | – | –
18 | COCCNc1nc(C)c(-c2nc3cnccc3s2)c(N[C@@H]2C[C@H](C(C)(C)O)[C@@H](O)[C@H]2O)n1 | 1.3 µM·h | 50 nM | > 25 µM | > 25 µM | – | – | – | – | – | – | – | – | –
19 | Cc1nc(NCc2c(F)cc(F)cc2F)nc(N[C@@H]2C[C@H](C(C)(C)O)[C@@H](O)[C@H]2O)c1-c1nc2c(C)nccc2s1 | 0.4 µM·h | 4 nM | > 25 µM | > 25 µM | – | – | – | – | – | – | – | – | –
20 | CCC(O)(CC)[C@H]1C[C@@H](Nc2nc(NCC3CC3)nc(C)c2-c2nc3c(C)nccc3s2)[C@H](O)[C@@H]1O | 10 µM·h | 5 nM | > 6 µM | > 6 µM | – | – | – | – | – | – | – | – | –
21 | Cc1nc(N)nc(N[C@@H]2C[C@H](C(C)(C)O)[C@@H](O)[C@H]2O)c1-c1nc2c(C)nccc2s1 | – | 40 nM | 4 µM | 6 µM | – | – | – | – | – | – | – | – | –
22 | COC[C@@H](C)Nc1nc(C)c(-c2nc3c(C)nccc3s2)c(N[C@@H]2C[C@H](C(C)(C)O)[C@@H](O)[C@H]2O)n1 | – | 20 nM | > 3 µM | > 3 µM | 18 µM·h | 900 ng/g | 50% | 10 µM·h | 81% | 4.2 µM·h | 25 µM | 50% | –
23 | Cc1nc(NC2CC2)nc(N[C@@H]2C[C@H](C(C)(C)O)[C@@H](O)[C@H]2O)c1-c1nc2c(C)nccc2s1 | 58 µM·h | 50 nM | > 6 µM | > 6 µM | – | – | – | – | – | – | – | – | –
24 | CO[C@H](C)CNc1nc(C)c(-c2nc3c(C)nccc3s2)c(N[C@@H]2C[C@H](C(C)(C)O)[C@@H](O)[C@H]2O)n1 | – | 20 nM | > 25 µM | > 25 µM | 6.7 µM·h | 1300 ng/g | 45% | 13 µM·h | 58% | 3.2 µM·h | 25 µM | 56% | –
25 | CCOCCNc1nc(C)c(-c2nc3c(C)nccc3s2)c(N[C@@H]2C[C@H](C(O)(COC)COC)[C@@H](O)[C@H]2O)n1 | – | 3 nM | > 12 µM | 6 µM | – | – | – | – | – | – | – | – | –
26 | COCC(O)(COC)[C@H]1C[C@@H](Nc2nc(NCC3CC3)nc(C)c2-c2nc3c(C)nccc3s2)[C@H](O)[C@@H]1O | – | 2 nM | > 6 µM | > 6 µM | – | – | – | – | – | – | 4 µM | – | –
27 | Cc1nc(N[C@H](C)C2CC2)nc(N[C@@H]2C[C@H](C(C)(C)O)[C@@H](O)[C@H]2O)c1-c1nc2c(C)nccc2s1 | – | 20 nM | > 25 µM | > 25 µM | 19 µM·h | 13700 ng/g | 4% | 0.5 µM·h | 54% | 2.1 µM·h | > 25 µM | 32% | –
